Experiments:
Jejunum [1] = experiment: Drug uptake in Wistar rat jejunum pre-perfused with 400 uM CES inhibitor BNPP assessed as rate of drug disappearance at 100 uM at pH 5.4 by in-situ single-pass perfusion method; assay type: ADME, tissue-based; conditions: in vivo, pH 5.4, 100 µM
Outline: (§1)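 Same in situ jejunal single-pass perfusion, with carboxylesterase blocked by pre-perfusing the lumen with 400 µM BNPP for 40 min. Then 100 µM drug in luminal phosphate buffer (pH 5.4 or 6.4) at 0.2 ml/min. Vascular Krebs–Henseleit (pH 7.4) at 2.5 ml/min. Luminal, vascular and tissue levels measured by HPLC. Rates are luminal disappearance and appearance in lumen or mesenteric vein. Mean ± S.D., n = 3.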

Jejunum [2] = experiment: Drug uptake in Wistar rat jejunum pre-perfused with 400 uM CES inhibitor BNPP assessed as rate of drug disappearance at 100 uM at pH 6.4 by in-situ single-pass perfusion method; assay type: ADME, tissue-based; conditions: in vivo; outline: as §1
Jejunum [3] = experiment: Intracellular drug level in Wistar rat jejunum treated with Temocaprilat at 100 uM at pH 5.4 by in-situ single-pass perfusion method; assay type: ADME, tissue-based; conditions: in vivo, pH 5.4, 100 µM
Jejunum [4] = experiment: Drug hydrolysis in intact Wistar rat jejunum mucosal homogenate at 500 uM assessed per mg protein in presence of 1000 uM CES inhibitor BNPP; assay type: ADME, tissue-based; conditions: tissue homogenate
Outline: (§2)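 Jejunal mucosal homogenate or S9 (HEPES pH 7.4/KCl) taken from intact jejunum, or after 40 min perfusion with or without 400 µM BNPP. Protein at 400 µg/ml incubated at 37°C with 500 µM drug. Added BNPP (100 or 1000 µM) pre-incubated 5 min. Temocaprilat formed measured by HPLC and given as nmol/min/mg protein and % of control. Mean ± S.D., n = 4.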

Jejunum [5] = experiment: Drug uptake in Wistar rat jejunum pre-perfused with 400 uM CES inhibitor BNPP assessed as rate of temocaprilat appearance at 100 uM at pH 6.4 by in-situ single-pass perfusion method; assay type: ADME; conditions: in vivo, pH 6.4, 100 µM; outline: as §1
Jejunum [6] = experiment: Apparent absorption clearance in Wistar rat jejunum at 100 uM at pH 5.4 by in-situ single-pass perfusion method; assay type: ADME, tissue-based; conditions: in vivo, pH 5.4, 100 µM
Outline: (§3)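 Rats fasted 18–24 h, anesthetized with intraperitoneal pentobarbital. Isolated cannulated jejunal segment kept at 37°C in Krebs–Henseleit buffer with 3% BSA and 10 mM glucose. Vascular perfusion with Krebs–Henseleit (pH 7.4) at 2.5 ml/min. Lumen perfused at 0.2 ml/min with phosphate buffer (pH 5.4, 6.4 or 7.4) containing 100 µM drug plus FD-4. Luminal and vascular samples assayed by HPLC (UV 258 nm). Parameters normalized to 10 cm intestine. Mean ± S.D., n = 3–6.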

[7] = Permeability in Wistar rat jejunum at 100 uM at pH 7.4 by in-situ single-pass perfusion method; assay type: ADME, tissue-based; conditions: other: in-situ single-pass perfusion of the jejunum, read-out: Peff (converted)
Outline: (§4)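 Rats fasted 18–24 h and anesthetized with intraperitoneal pentobarbital. Jejunal loop perfused at 0.2 ml/min with phosphate buffer (pH 5.4, 6.4 or 7.4) containing 100 μM drug and FD-4 (0.1 mg/ml). Vascular perfusate was Krebs–Henseleit bicarbonate buffer (pH 7.4) at 2.5 ml/min, segment kept at 37°C. Drug and metabolite measured by HPLC (UV 258 nm). Peff normalized to 10 cm intestine; mean ± S.D., n = 3–6.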

Jejunum [8] = experiment: Apparent hydrolytic clearance in Wistar rat jejunum pre-perfused with 400 uM CES inhibitor BNPP at 100 uM at pH 6.4 by in-situ single-pass perfusion method; assay type: ADME, tissue-based; conditions: in vivo, pH 6.4, 100 µM; outline: as §1
Jejunum [9] = experiment: Apparent absorption clearance in Wistar rat jejunum pre-perfused with 400 uM CES inhibitor BNPP at 100 uM at pH 5.4 by in-situ single-pass perfusion method; assay type: ADME, tissue-based; conditions: in vivo, pH 5.4, 100 µM; outline: as §1
[10] = Ratio of Vmax to Km for drug jejunal in Wistar rat jejunal S9 fraction assessed per mg protein
Jejunum [11] = experiment: Drug uptake in Wistar rat jejunum pre-perfused with 400 uM CES inhibitor BNPP assessed as rate of temocaprilat appearance at 100 uM at pH 5.4 by in-situ single-pass perfusion method; assay type: ADME, tissue-based; conditions: in vivo, pH 5.4, 100 µM; outline: as §1
Jejunum [12] = experiment: Intracellular drug level in Wistar rat jejunum pre-perfused with 400 uM CES inhibitor BNPP at 100 uM at pH 6.4 by in-situ single-pass perfusion method; assay type: ADME, tissue-based; conditions: in vivo, pH 6.4, 100 µM; outline: as §1
Jejunum [13] = experiment: Apparent absorption clearance in Wistar rat jejunum at 100 uM at pH 6.4 by in-situ single-pass perfusion method; assay type: ADME, tissue-based; conditions: in vivo; outline: as §3
[14] = Permeability in Wistar rat jejunum pre-perfused with 400 uM CES inhibitor BNPP at 100 uM at pH 6.4 by in-situ single-pass perfusion method; assay type: ADME, tissue-based; conditions: other: in-situ single-pass perfusion of the jejunum, pH 6.4, with BNPP (CES inhibitor) 400 uM, read-out: Peff (converted)
Outline: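 Fasted, pentobarbital-anesthetized rats. Jejunum pre-perfused with BNPP (400 µM) for 40 min to inhibit CES. Lumen then perfused at 0.2 ml/min with 100 μM drug in phosphate buffer (pH 5.4 or 6.4). Vascular side received Krebs–Henseleit buffer (pH 7.4) at 2.5 ml/min. Luminal drug quantified by HPLC; Peff normalized to 10 cm segment; mean ± S.D., n = 3.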

[15] = Drug hydrolysis in intact Wistar rat jejunal S9 fraction at 500 uM assessed per mg protein; assay type: ADME, Jejunum; conditions: s9, 500 µM; outline: as §2
Jejunum [16] = experiment: Intracellular drug level in Wistar rat jejunum at 100 uM at pH 7.4 by in-situ single-pass perfusion method; assay type: ADME, tissue-based; conditions: in vivo, pH 7.4, 100 µM; outline: as §3
Jejunum [17] = experiment: Intracellular drug level in Wistar rat jejunum assessed as temocaprilat level pre-perfused with 400 uM CES inhibitor BNPP at 100 uM at pH 5.4 by in-situ single-pass perfusion method; assay type: ADME, tissue-based; conditions: in vivo, pH 5.4, 100 µM; outline: as §1
Jejunum [18] = experiment: Apparent hydrolytic clearance in Wistar rat jejunum at 100 uM at pH 5.4 by in-situ single-pass perfusion method; assay type: ADME, tissue-based; conditions: in vivo, pH 5.4, 100 µM; outline: as §3
Jejunum [19] = experiment: Intracellular drug level in Wistar rat jejunum at 100 uM at pH 6.4 by in-situ single-pass perfusion method; assay type: ADME, tissue-based; conditions: in vivo; outline: as §3
Jejunum [20] = experiment: Intracellular drug level in Wistar rat jejunum at 100 uM at pH 5.4 by in-situ single-pass perfusion method; assay type: ADME, tissue-based; conditions: in vivo; outline: as §3
[21] = Drug hydrolysis in Wistar rat jejunal S9 fraction assessed as rate of hydrolysis per mg protein; assay type: ADME, Jejunum
Outline: (§5)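 Duodenal or jejunal mucosa from fasted rats homogenized in 50 mM HEPES (pH 7.4) with 1.15% KCl; S9 is the 9000 g supernatant. S9 pre-incubated 5 min at 37°C, then drug added at 10–500 µM final (1% DMSO). Run for 20 min, stopped with acetonitrile, temocaprilat formed measured by HPLC. Km and Vmax from Michaelis–Menten nonlinear fit. Inhibitor (1 mM BNPP) pre-incubated 5 min. Results as % of control.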

[22] = Drug hydrolysis in intact Wistar rat jejunal S9 fraction at 500 uM assessed per mg protein in presence of 100 uM CES inhibitor BNPP; assay type: ADME, Jejunum; conditions: s9, 500 µM; outline: as §2
Jejunum [23] = experiment: Drug uptake in Wistar rat jejunum pre-perfused with 400 uM CES inhibitor BNPP assessed as rate of drug appearance at 100 uM at pH 5.4 by in-situ single-pass perfusion method; assay type: ADME, tissue-based; conditions: in vivo, pH 5.4, 100 µM; outline: as §1
Jejunum [24] = experiment: Drug uptake in Wistar rat jejunum pre-perfused with 400 uM CES inhibitor BNPP assessed as rate of temocaprilat disappearance at 100 uM at pH 6.4 by in-situ single-pass perfusion method; assay type: ADME, tissue-based; conditions: in vivo, pH 6.4, 100 µM; outline: as §1
[25] = Permeability in Wistar rat jejunum at 100 uM at pH 6.4 by in-situ single-pass perfusion method; assay type: ADME, tissue-based; conditions: other: in-situ single-pass perfusion of the jejunum, read-out: Peff (converted); outline: as §4
Jejunum [26] = experiment: Drug degradation in Wistar rat jejunum lumen assessed as rate of drug disappearance at 100 uM by in-situ single-pass perfusion method; assay type: ADME, tissue-based; outline: as §3
[27] = Drug hydrolysis in Wistar rat duodenal S9 fraction; assay type: ADME, Duodenum; outline: as §5

SMILES: CCOC(=O)[C@H](CCc1ccccc1)N[C@H]1CS[C@H](c2cccs2)CN(CC(=O)O)C1=O [TEMOCAPRIL]
- CL (Jejunum [1]): 2.98 nmol/min
- CL (Jejunum [2]): 2.44 nmol/min
- Drug uptake (Jejunum [3]): 34.2 nmol/g
- Drug degradation (Jejunum [4]): 1.97 nmol/min
- CL (Jejunum [5]): 0.604 nmol/min
- CL(app) (Jejunum [6]): 3.59 µL/min
- Papp at 100 µM [7]: 54.2 ×10⁻⁶ cm/s
- CL (Jejunum [8]): 19.5 µL/min
- CL(app) (Jejunum [9]): 10.6 µL/min
- Vmax/Km [10]: 108 µL/min
- CL (Jejunum [11]): 1.01 nmol/min
- Drug uptake (Jejunum [12]): 15.4 nmol/g
- CL(app) (Jejunum [13]): 1.59 µL/min
- Papp at 100 µM [14]: 38.7 ×10⁻⁶ cm/s
- Drug degradation [15]: 4.46 nmol/min
- Drug uptake (Jejunum [16]): 1.02 nmol/g
- Drug uptake (Jejunum [17]): 17 nmol/g
- CL (Jejunum [18]): 34.4 µL/min
- Drug uptake (Jejunum [19]): 1.83 nmol/g
- Drug uptake (Jejunum [20]): 5.46 nmol/g
- Vmax [21]: 5.11 nmol/min/mg
- Drug degradation [22]: 1.13 nmol/min
- CL (Jejunum [23]): 0.862 nmol/min
- CL (Jejunum [24]): 1.17 nmol/min
- Papp at 100 µM [25]: 57.2 ×10⁻⁶ cm/s
- Drug degradation (Jejunum [26]): 3.89 nmol/min
- Km [27]: 47.4 µM

From ChEMBL document CHEMBL3526140, “Prediction of human intestinal absorption of the prodrug temocapril by in situ single-pass perfusion using rat intestine with modified hydrolase activity” (Drug Metab Dispos, 2011)
